ChEMBL document CHEMBL3758153, “Identification of novel cyclic lipopeptides from a positional scanning combinatorial library with enhanced antibacterial and antibiofilm activities” (Eur J Med Chem, 2016)
Activity calls are given as the source filed them. No cut-off for these calls is given here. Where a SMILES comes first, the peptide text is derived from it. Bridges are numbered along the chain shown (N, C = ends). [ ]: non-standard residue; d: D form. The star is where a group is joined. Dodecanoyl(12-guanidino) = N=C(N)NCCCCCCCCCCCC(=O)*; d(aThr) = C[C@@H](O)[C@@H](N)C(=O)O

Columns and labels:
Enterococcus faecium [1] = assay: Antibacterial activity against vancomycin-resistant Enterococcus faecium USF-1449 at 50 ug/mL; assay type: functional, organism-based
Method in brief: (§1)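 CLSI microbroth dilution in undiluted Müller–Hinton broth; peptides dissolved in DMSO and diluted in medium to 1% DMSO (v/v) final. Each agent tested at a fixed concentration against the ESKAPE clinical isolate. Controls: medium alone, inoculum without drug, and inoculum with methicillin, vancomycin, nisin, colistin or bacitracin. Run in triplicate.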

BJ = assay: Cytotoxicity against human BJ cells assessed as reduction in cell viability at 150 uM after 48 to 72 hrs by Cell Titer-Glo Luminescent assay; assay type: cell-based
Method in brief: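 BJ fibroblasts were seeded at 10,000 per well in EMEM with 10% FBS and incubated overnight at 37 °C, 5% CO2. Medium was then replaced with 2% FBS medium containing peptide (0.5–500 μM, final 1% DMSO). After 48 and 72 h, viability was read by CellTiter-Glo luminescence. Controls were 10 μM doxorubicin and 20% DMSO.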

Staphylococcus aureus [2] = assay: Antibacterial activity against methicillin-resistant Staphylococcus aureus SAP0017 clinical isolate assessed as inhibition of biofilm formation at 4.8 uM after 3 days by Styo-9/propidium iodide staining based confocal laser scanning microscopy; assay type: functional, organism-based
Staphylococcus aureus [3] = assay: Antibacterial activity against methicillin-resistant Staphylococcus aureus CBD-635 at 25 ug/mL; assay type: functional, organism-based; method in brief: as §1
Pseudomonas aeruginosa [4] = assay: Antibacterial activity against Pseudomonas aeruginosa PA14 assessed as eradication of mature biofilm formation at 4.8 uM after 24 hrs by Styo-9/propidium iodide staining based confocal laser scanning microscopy; assay type: functional, organism-based
Staphylococcus aureus [5] = assay: Antibacterial activity against methicillin-resistant Staphylococcus aureus CBD-635 at 100 ug/mL; assay type: functional, organism-based; method in brief: as §1
Enterococcus faecium [6] = assay: Antibacterial activity against vancomycin-resistant Enterococcus faecium USF-1449 at 25 ug/mL; assay type: functional, organism-based; method in brief: as §1
[7] = Hemolytic activity in human erythrocytes at 155 uM after 1 hr; assay type: ADME, cell-based; conditions: erythrocyte
Staphylococcus aureus [8] = assay: Antibacterial activity against methicillin-resistant Staphylococcus aureus CBD-635 at 10 ug/mL; assay type: functional, organism-based; method in brief: as §1
Acinetobacter baumannii [9] = assay: Antibacterial activity against Acinetobacter baumannii USF-1403 at 100 ug/mL; assay type: functional, organism-based
Method in brief: (§2)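 Broth microdilution per CLSI in undiluted Müller–Hinton broth. Compounds were dissolved in DMSO and diluted to a final 1% DMSO (v/v). Plates included medium-only and no-drug growth controls, plus methicillin, vancomycin, nisin, colistin and bacitracin. Triplicate runs.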

Pseudomonas aeruginosa [10] = assay: Antibacterial activity against Pseudomonas aeruginosa PA14 assessed as inhibition of biofilm formation at 4.8 uM after 3 days by Styo-9/propidium iodide staining based confocal laser scanning microscopy; assay type: functional, organism-based
Staphylococcus aureus [11] = assay: Antibacterial activity against methicillin-resistant Staphylococcus aureus SAP0017 clinical isolate assessed as eradication of mature biofilm formation at 4.8 uM after 24 hrs by Styo-9/propidium iodide staining based confocal laser scanning microscopy; assay type: functional, organism-based
Staphylococcus aureus [12] = assay: Antibacterial activity against methicillin-resistant Staphylococcus aureus CBD-635 at 50 ug/mL; assay type: functional, organism-based; method in brief: as §1
Enterococcus faecium [13] = assay: Antibacterial activity against vancomycin-resistant Enterococcus faecium USF-1449 at 100 ug/mL; assay type: functional, organism-based; method in brief: as §1
Enterococcus faecium [14] = assay: Antibacterial activity against vancomycin-resistant Enterococcus faecium USF-1449 at 35 ug/mL; assay type: functional, organism-based; method in brief: as §1
Acinetobacter baumannii [15] = assay: Antibacterial activity against Acinetobacter baumannii USF-1403 at 25 ug/mL; assay type: functional, organism-based; method in brief: as §2
Staphylococcus aureus [16] = assay: Antibacterial activity against methicillin-resistant Staphylococcus aureus CBD-635 at 35 ug/mL; assay type: functional, organism-based; method in brief: as §1
Acinetobacter baumannii [17] = assay: Antibacterial activity against Acinetobacter baumannii USF-1403 at 50 ug/mL; assay type: functional, organism-based; method in brief: as §2
Klebsiella pneumoniae [18] = assay: Antibacterial activity against carbapenem-resistant Klebsiella pneumoniae USF-1433 at 50 ug/mL; assay type: functional, organism-based; method in brief: as §1
Acinetobacter baumannii [19] = assay: Antibacterial activity against Acinetobacter baumannii USF-1403 at 35 ug/mL; assay type: functional, organism-based; method in brief: as §2
Klebsiella pneumoniae [20] = assay: Antibacterial activity against carbapenem-resistant Klebsiella pneumoniae USF-1433 at 100 ug/mL; assay type: functional, organism-based; method in brief: as §1
Staphylococcus aureus [21] = assay: Ratio of MIC for methicillin-resistant Staphylococcus aureus CBD-635 after 8 serial passages to MIC for methicillin-resistant Staphylococcus aureus CBD-635 after 1st serial passage; assay type: functional
Method in brief: (§3)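 Serial passage: exponential-phase cultures in MHB at about 10^6 CFU/mL final, started at ½ MIC of agent, incubated overnight at 37°C. An aliquot was moved each step to a 2-fold higher concentration, for 8 passages. MIC was determined at each step by broth microdilution. Vancomycin and ciprofloxacin were comparators. Three independent experiments.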

Pseudomonas aeruginosa [22] = assay: Ratio of MIC for Pseudomonas aeruginosa USF-1423 after 8 serial passages to MIC for Pseudomonas aeruginosa USF-1423 after 1st serial passage; assay type: functional; method in brief: as §3
Enterobacter cloacae [23] = assay: Antibacterial activity against carbapenem-resistant Enterobacter cloacae USF-1454 at 100 ug/mL; assay type: functional, organism-based; method in brief: as §1
Enterobacter cloacae [24] = assay: Antibacterial activity against carbapenem-resistant Enterobacter cloacae USF-1454 at 50 ug/mL; assay type: functional, organism-based; method in brief: as §1
Pseudomonas aeruginosa [25] = assay: Antibacterial activity against Pseudomonas aeruginosa USF-1423 at 25 ug/mL; assay type: functional, organism-based; method in brief: as §2
Pseudomonas aeruginosa [26] = assay: Antibacterial activity against Pseudomonas aeruginosa USF-1423 at 5 ug/mL; assay type: functional, organism-based; method in brief: as §2
Enterobacter cloacae [27] = assay: Antibacterial activity against carbapenem-resistant Enterobacter cloacae USF-1454 at 25 ug/mL; assay type: functional, organism-based; method in brief: as §1
Pseudomonas aeruginosa [28] = assay: Antibacterial activity against Pseudomonas aeruginosa USF-1423 at 100 ug/mL; assay type: functional, organism-based; method in brief: as §2
Enterococcus faecium [29] = assay: Antibacterial activity against vancomycin-resistant Enterococcus faecium USF-1449 at 10 ug/mL; assay type: functional, organism-based; method in brief: as §1
Acinetobacter baumannii [30] = assay: Antibacterial activity against Acinetobacter baumannii USF-1403 at 10 ug/mL; assay type: functional, organism-based; method in brief: as §2
Pseudomonas aeruginosa [31] = assay: Antibacterial activity against Pseudomonas aeruginosa USF-1423 at 50 ug/mL; assay type: functional, organism-based; method in brief: as §2
Pseudomonas aeruginosa [32] = assay: Antibacterial activity against Pseudomonas aeruginosa USF-1423 at 10 ug/mL; assay type: functional, organism-based; method in brief: as §2
Acinetobacter baumannii [33] = assay: Antibacterial activity against Acinetobacter baumannii USF-1403 at 5 ug/mL; assay type: functional, organism-based; method in brief: as §2
[34] = Hemolytic activity in human erythrocytes at 320 uM after 1 hr; assay type: ADME, cell-based; conditions: erythrocyte
Staphylococcus aureus [35] = assay: Antibacterial activity against methicillin-resistant Staphylococcus aureus CBD-635 at 5 ug/mL; assay type: functional, organism-based; method in brief: as §1

Molecule | Activity (Enterococcus faecium [1]) | Activity (Staphylococcus aureus [3]) | Activity (Staphylococcus aureus [5]) | Activity (Acinetobacter baumannii [9]) | Activity (Staphylococcus aureus [12]) | Activity (Enterococcus faecium [13]) | Activity (Staphylococcus aureus [16]) | other results
CC(C)[C@@H]1NC(=O)[C@@H](C(C)C)NC(=O)[C@@H](NC(=O)CCCCCCCCCCCNC(=N)N)[C@@H](C)OC(=O)[C@@H](C)NC(=O)[C@@H](CC(N)=O)NC(=O)[C@@H]([C@@H](C)O)NC1=O ({Dodecanoyl(12-guanidino)}-T[dV]V[d(aThr)][dN][dA]; ester 1-C) | Active | Active | Active | Active | Active | – | – | Activity (BJ): Toxic; inhibition (Staphylococcus aureus [2]): Active; Activity (Pseudomonas aeruginosa [4]): Active; Activity (Enterococcus faecium [6]): Active; Activity [7]: Toxic; Activity (Staphylococcus aureus [8]): Active; inhibition (Pseudomonas aeruginosa [10]): Active; Activity (Staphylococcus aureus [11]): Active
CC(C)C[C@@H]1NC(=O)[C@@H](CC(C)C)NC(=O)C(NC(=O)CCCCCCCCCCCNC(=N)N)CNC(=O)[C@@H](CCCNC(=N)N)NC(=O)[C@@H](CC(N)=O)NC(=O)[C@@H](CCCCN)NC1=O (stereo partly drawn) | Active | – | Active | Active | Active | Active | Active | Activity (Enterococcus faecium [14]): Active; Activity (Acinetobacter baumannii [15]): Active; Activity (Acinetobacter baumannii [17]): Active; Activity (Klebsiella pneumoniae [18]): Active; Activity (Acinetobacter baumannii [19]): Active; Activity (Klebsiella pneumoniae [20]): Active
CC(C)C[C@@H]1NC(=O)[C@@H](CC(C)C)NC(=O)C(NC(=O)CCCCCCCCCCCNC(=N)N)CNC(=O)[C@@H](CCCNC(=N)N)NC(=O)[C@@H](CC(N)=O)NC(=O)[C@@H](Cc2ccccc2)NC1=O (stereo partly drawn) | – | – | Active | – | Active | – | – | –
CC(C)C[C@@H]1NC(=O)[C@@H](CC(C)C)NC(=O)C(NC(=O)CCCCCCCCCCCNC(=N)N)CNC(=O)[C@@H](CCCCN)NC(=O)[C@@H](CC(N)=O)NC(=O)[C@@H](Cc2ccccc2)NC1=O (stereo partly drawn) | – | – | Active | – | Active | – | Active | –
CC(C)C[C@@H]1NC(=O)[C@@H](Cc2c[nH]c3ccccc23)NC(=O)C(NC(=O)CCCCCCCCCCCNC(=N)N)CNC(=O)[C@@H](CCCNC(=N)N)NC(=O)[C@@H](CC(N)=O)NC(=O)[C@@H](Cc2c[nH]c3ccccc23)NC1=O (stereo partly drawn) | – | Active | Active | – | Active | – | Active | –
C[C@@H](O)[C@H]1NC(=O)[C@@H](CC(N)=O)NC(=O)[C@@H](CCCNC(=N)N)NC(=O)[C@H](Cc2c[nH]c3ccccc23)NC(=O)[C@@H](Cc2c[nH]c3ccccc23)NC(=O)C(NC(=O)CCCCCCCCCCCNC(=N)N)CNC1=O (stereo partly drawn) | – | – | Active | – | Active | – | Active | –
O=C(O)c1cn(C2CC2)c2cc(N3CCNCC3)c(F)cc2c1=O [CIPROFLOXACIN] | – | – | – | – | – | – | – | Ratio (Staphylococcus aureus [21]): 64; Ratio (Pseudomonas aeruginosa [22]): 64
CC[C@@H](C)[C@H]1NC(=O)[C@H](CC(C)C)NC(=O)[C@@H](CCCCN)NC(=O)C(NC(=O)CCCCCCCCCCCNC(=N)N)CNC(=O)[C@@H](CCCCN)NC(=O)[C@@H](CC(N)=O)NC1=O (stereo partly drawn) | Active | – | – | Active | – | Active | – | Activity (Acinetobacter baumannii [15]): Active; Activity (Acinetobacter baumannii [17]): Active; Activity (Acinetobacter baumannii [19]): Active
COLISTIN | Active | – | Active | Active | – | Active | – | Activity (Enterobacter cloacae [23]): Active; Activity (Enterobacter cloacae [24]): Active; Activity (Pseudomonas aeruginosa [25]): Active; Activity (Pseudomonas aeruginosa [26]): Active; Activity (Enterobacter cloacae [27]): Active; Activity (Acinetobacter baumannii [15]): Active; Activity (Enterococcus faecium [6]): Active; Activity (Pseudomonas aeruginosa [28]): Active; Activity (Enterococcus faecium [29]): Active; Activity (Acinetobacter baumannii [30]): Active; Activity (Acinetobacter baumannii [17]): Active; Activity (Pseudomonas aeruginosa [31]): Active; Activity (Klebsiella pneumoniae [20]): Active; Activity (Pseudomonas aeruginosa [32]): Active; Activity (Acinetobacter baumannii [33]): Active
CC[C@@H](C)[C@H]1NC(=O)[C@H](Cc2ccccc2)NC(=O)[C@@H](CC(C)C)NC(=O)C(NC(=O)CCCCCCCCCCCNC(=N)N)CNC(=O)[C@@H](CCCNC(=N)N)NC(=O)[C@@H](CC(N)=O)NC1=O (stereo partly drawn) | – | – | Active | – | Active | – | Active | –
CC[C@@H](C)[C@H]1NC(=O)[C@H](Cc2ccccc2)NC(=O)[C@@H](CC(C)C)NC(=O)C(NC(=O)CCCCCCCCCCCNC(=N)N)CNC(=O)[C@@H](CCCCN)NC(=O)[C@@H](CC(N)=O)NC1=O (stereo partly drawn) | – | – | Active | – | Active | – | Active | –
CC(C)[C@@H]1NC(=O)[C@@H](C(C)C)NC(=O)C(NC(=O)CCCCCCCCCCCNC(=N)N)CNC(=O)[C@@H](C)NC(=O)[C@@H](CC(N)=O)NC(=O)[C@@H]([C@@H](C)O)NC1=O (stereo partly drawn) | Active | Active | Active | Active | – | Active | – | inhibition (Staphylococcus aureus [2]): Active; inhibition (Pseudomonas aeruginosa [4]): inactive; inhibition (Pseudomonas aeruginosa [10]): Active; inhibition (Staphylococcus aureus [11]): inactive; Activity [34]: Non-toxic
CN[C@@H](CC(C)C)C(=O)N[C@H]1C(=O)N[C@@H](CC(N)=O)C(=O)N[C@H]2C(=O)N[C@H]3C(=O)N[C@H](C(=O)N[C@@H](C(=O)O)c4cc(O)cc(O)c4-c4cc3ccc4O)[C@H](O)c3ccc(c(Cl)c3)Oc3cc2cc(c3O[C@H]2O[C@@H](CO)[C@H](O)[C@@H](O)[C@@H]2O[C@@H]2C[C@@](C)(N)[C@@H](O)[C@@H](C)O2)Oc2ccc(cc2Cl)[C@H]1O | – | Active | Active | Active | Active | – | – | Ratio (Staphylococcus aureus [21]): 64; Activity (Staphylococcus aureus [35]): Active; Activity (Staphylococcus aureus [8]): Active; Ratio (Pseudomonas aeruginosa [22]): 64
